Assay outcomes from PubChem.
E-sel TNF inh: E-selectin induction blockers in HUVEC – imaging, immunofluorescence, high content, primary screen. HUVEC TNFa-induced E-selectin immunofluorescence. inhibition, % at 2 µM. AID 1246, 2008. 0.71% of 120,000 active;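 active = inhibition above the batch mean plus 3 SD, and confirmed as a hit on visual image review, cut at about 43% in these data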;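 note: 0% = TNF-stimulated DMSO wells and 100% = unstimulated control wells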
FAK inh: FAK kinase inhibitors, primary screen, biochemical; Focal adhesion kinase 1 (Homo sapiens), Q05397; biochemical FAK kinase activity assay; inhibition, %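 (tested at 7 µM)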; 0.84% of 97,000 active; in the data active = inhibition above about 19%;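 note: 0% = DMSO and 100% = reference compound high control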
cytoskel mod: modifiers of F-actin cytoskeleton organization, primary screen, imaging, HUVEC, phalloidin staining, high-content imaging. 0.18% of 91,000 active. AID 836, 2007. inhibition, % at 2 µM. HUVEC TNFa F-actin phalloidin imaging;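 active = inhibition above the batch mean plus 3 SD and confirmed as a hit by visual image inspection, cut at about 30% in these data, passing the limit was not always enough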
PLK1 inh: human PLK1 kinase inhibitors, primary screen, biochemical, TR-FRET; recombinant PLK1 kinase, TR-FRET peptide phosphorylation; inhibition, % at 10 µM; 0.53% of 97,000 active;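 active = inhibition of 50% or more in the single-concentration screen; inactive = inhibition below 50%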;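 note: 0% = DMSO max control and 100% = H-89 dihydrochloride min control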
Plk1 PBD FP: Plk1 polo box domain binding inhibitors, primary screen, biochemical, fluorescence polarization; Serine/threonine-protein kinase PLK1 (Homo sapiens), P53350; Plk1 PBD phosphopeptide binding; inhibition, %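 (tested at about 20 µM)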; 0.13% of 97,000 active; AID 693, 2007; in the data active = inhibition above about 34%, passing the limit was not always enough
HIV Rev-RRE inh: HIV-1 Rev-RRE binding inhibitors, primary screen, biochemical, FRET, protein-RNA interaction | P05866 | Rev peptide-RRE RNA binding | inhibition, % at 8 µM | 0.79% of 97,000 active | AID 704, 2007;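 active = inhibition above the screen-wide mean plus 3 SD, cut at about 35% in these data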;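 note: 0% = median DMSO wells and 100% = median Neomycin B control wells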
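Material: labelled RRE RNA duplex and labelled Rev peptide / Buffer or medium: HEPES pH 7.5 salt buffer with EDTA / Compound dosing: single point, 8 µM final nominal compound concentration / Benchmarks: DMSO low control, neomycin B high control / Timing: 5 min preincubation and 15 min binding, 25 °C / Technique: FRET fluorescence readout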
* hit, by the source's call; . = no result shown; [ ] = dose if it differs, or a comment. Rows were chosen to be rich in hits. Some 2.2% of all compounds tested hit in one or more screens of this group.

SMILES | E-sel TNF inh | FAK inh | cytoskel mod | PLK1 inh | Plk1 PBD FP | HIV Rev-RRE inh
CC1=CC(c2ccc(Cl)cc2)n2nc(NC(=O)c3ccccc3)nc2N1 (stereo unspecified) | -10 | -2 | -2 | -23 | -9 | -4
Cn1c(SCc2ccc(Br)cc2)nnc1-c1ccncc1 | 73* | -1 | 1 | -2 | -1 | 3
COc1cc(CNCc2ccco2)ccc1OCc1ccccc1 | 57* | 1 | 46* | 3 | -32 | 0
O=C1/C(=C/c2ccc(N3CCCC3)cc2)NC(=S)N1C1CC1 | -21 | -1 | 15 | -39 | -201 | 137*[fluorescence artefact?]
O=C(Nc1ccccc1)c1nnsc1S(=O)c1ccc(Cl)cc1 (stereo unspecified) | 80* | 3 | 25 | -8 | 4 | 10
COC(=O)c1ccc(-c2sc3nc(N4CCOCC4)c4c(c3c2N)CCCC4)o1 | 8 | 2 | -4 | -5 | -34 | 85*
CCN(CC)C(=S)SCC(=O)c1ccc(Br)cc1 | 16 | . | . | . | . | .
CC(C)Cn1c(N2CCN(CC(=O)Nc3ccc(Cl)cc3)CC2)nc2ccccc21 | -4 | . | . | . | . | .
COc1ccc(CNS(=O)(=O)NCc2ccc(C)cc2)cc1 | 15 | . | . | . | . | .
O=C(Nc1nc2n(n1)C(c1ccccc1)C=C(c1ccccc1)N2)c1ccco1 (stereo unspecified) | . | 0 | -6 | -9 | -18 | 46*
Cc1ccc(N=Cc2sc(O)c3ccccc23)c(C)c1 | -30 | -7 | -4 | -9 | 23 | 93*[fluorescence artefact?]
Cc1cc(/C=C2/SC(=S)N(c3ccc([N+](=O)[O-])cc3)C2=O)c(C)n1-c1cccnc1 | 3 | . | . | . | . | .
COc1ccc(-c2nc(CN(CC3CCC(=O)N3)C(C)C)c(C)o2)c(C)c1C (stereo unspecified) | 6 | . | . | . | . | .
CCN(C(=O)CN(C)Cc1cccc(Cl)c1Cl)c1c(N)n(Cc2ccccc2)c(=O)[nH]c1=O | 8 | . | . | . | . | .
COc1ccc(C)cc1NC(=O)C(NCC1CCCO1)c1ccccc1 (stereo unspecified) | 12 | . | . | . | . | .
O=C(CSc1ncccn1)NCc1ccccc1Cl | 60* | -3 | 13 | -2 | 45 | 6
N#CC1=C(N)Oc2n[nH]c(-c3cccs3)c2C1c1ccco1 (stereo unspecified) | 10 | 3 | -9 | 0 | -25 | 60*
CC(C)c1ccc2nc3sc(C(=O)N4CCc5ccccc5C4)c(N)c3cc2c1 | -18 | -8 | 7 | -26 | -18 | 57*
CCN1C(=O)/C(=C/c2ccc(OC)c(OC)c2)N=C1SCC(=O)NCc1ccco1 | -15 | . | . | . | . | .
Cc1ccc(-c2nc(NCc3ccco3)c3ccccc3n2)cc1 | -20 | . | . | . | . | .
CSc1nc2ccccc2n1Cc1c(Cl)cccc1Cl | 3 | 2 | 20 | -39 | 2 | 18
Cc1ccc(S(=O)(=O)/N=C(\c2ccccc2)N(C)S(=O)(=O)c2ccccc2)cc1 | -8 | . | . | . | . | .
Oc1c(Br)cc(Br)cc1C=NCc1ccc(F)cc1 | -35 | . | . | . | . | .
Cn1c(=O)[nH]c(=O)c2c1nc(SCC(=O)Nc1ccccc1)n2Cc1ccccc1 | 0 | 7 | -8 | -14 | -21 | 10
Cc1nnc(N2C(=O)C(O)=C(C(=O)c3ccco3)C2c2ccc(C(C)(C)C)cc2)s1 (stereo unspecified) | 5 | -2 | -9 | -1 | -23 | 92*[fluorescence artefact?]
SMILES | E-sel TNF inh | FAK inh | cytoskel mod | PLK1 inh | Plk1 PBD FP | HIV Rev-RRE inh
Cc1ccc(C(=O)OCC(=O)N(C)C2CCS(=O)(=O)C2)cc1[N+](=O)[O-] (stereo unspecified) | -17 | . | . | . | . | .
CN(C)c1ccc(/C=c2\sc3nc(-c4ccccc4)nn3c2=O)cc1 | -5 | -4 | 20 | -16 | -35 | 75*
CCOC(=O)C1(Cc2ccccc2Cl)CCN(C(=O)CCn2ccnc2C)CC1 | 3 | . | . | . | . | .
CC(OC(=O)c1cc(=O)[nH]c2ccccc12)C(=O)c1ccccc1 (stereo unspecified) | -23 | . | . | . | . | .
O=C(O)CCC(=O)c1cccc2ccccc12 | -25 | . | . | . | . | .
Cc1ccc(C)c(S(=O)(=O)N2CCCOC2CNC(=O)C(=O)NCCC2=CCCCC2)c1 (stereo unspecified) | -1 | . | . | . | . | .
CCOC(=O)c1ccc(NC(=O)CN(C)S(=O)(=O)c2ccc(Br)s2)cc1 | -5 | . | . | . | . | .
COc1cccc(OC)c1C(=O)NCCN1CCN(C(=O)c2c(OC)cccc2OC)CC1 | 9 | 0 | 14 | -9 | -9 | 1
O=C(CNc1ccccc1)N/N=C/c1cc([N+](=O)[O-])ccc1N1CCCC1 | -29 | 1 | -46 | -2 | -14 | -1
Cc1nnc2sc(-c3ccc(NC(=O)c4cccnc4)cc3)nn12 | -7 | -1 | -2 | -3 | -19 | 7
CCc1ccc(NC(=O)COC(=O)/C=C/c2c(C)nn(C3CCS(=O)(=O)C3)c2Cl)cc1 (stereo unspecified) | -12 | . | . | . | . | .
CCN1CCc2c(sc(N)c2C(N)=O)C1 | -17 | 9 | -43 | -10 | -10 | 63*
CC(C)Oc1ccc(/C=N/NC(=O)C(CSCc2ccccc2)NC(=O)c2ccc([N+](=O)[O-])cc2)cc1 (stereo unspecified) | 96* | 11 | -9 | -14 | 1 | 12
Cc1c(N=C/C=C2\N(C)c3ccccc3C2(C)C)c(=O)n(-c2ccccc2)n1C | 63* | -3 | 6 | -7 | -2 | 11
CCc1ccccc1NC(=S)N(CCN1CCCCC1)Cc1ccco1 | 1 | . | . | . | . | .
CCc1c(C)sc(NC(=O)CC#N)c1C#N | 4 | 7 | 12 | 7 | -12 | 37*
Cc1csc(NC(=O)c2nn(C)c(C)c2[N+](=O)[O-])n1 | 6 | . | . | . | . | .
CCNC(=O)COC(=O)c1sccc1C | -3 | . | . | . | . | .
COC(=O)c1ccsc1-n1cc(C#N)c(=O)n(C)c1=O | -27 | . | . | . | . | .
Cc1cc(/C=C2/SC(=S)N(c3cccc(Cl)c3)C2=O)c(C)n1-c1cccnc1 | . | 3 | . | -27 | -115 | 39*
Cc1ccc(C)c(NC(=O)C2=CCN(S(=O)(=O)c3ccc(F)cc3)CC2)c1 | 3 | . | . | . | . | .
CCOc1[nH]n(-c2ccc(Cl)cc2)c(=O)c1C=Nc1ccc(OC)cc1 | -42 | -2 | 7 | -4 | -36 | 12
Cc1ccc2nc(SCc3nc4c(cnn4-c4ccccc4)c(=O)[nH]3)[nH]c2c1 | 2 | -1 | 6 | 54* | 5 | 3
Cc1ccc2c(CN3CCCc4ccccc43)cc(=O)oc2c1C | . | -8 | 19 | -19 | -3 | 57*
O=C(CN(c1ccccc1)S(=O)(=O)c1ccccc1[N+](=O)[O-])NN=C1CCCCCCC1 | 31 | -3 | 8 | -4 | 3 | 6
COc1ccccc1N(Cc1ccccc1)S(=O)(=O)c1cccc(C(=O)Nc2ccc(C(C)=O)cc2)c1 | 65* | . | . | . | . | .
Nc1ccc2c(c1)N1CCN=C1S2 | 73* | 13 | 0 | -2 | -5 | 6
